Results published in publication PMC5520537 (Antiviral research, 2017).
Read-outs that look alike come from different tables or passages of the source.

Key:
HBV RNaseH [1] = target: T1, HBV RNaseH (Hepatitis B virus genotype D subtype ayw, UniProt P03156); test: Oligonucleotide-directed RNA cleavage assay with purified HBV RNaseH; format: biochemical; conditions: for Inhibition of HBV RNaseH, Oligonucleotide directed cleavage assay: qualitative, compounds at 100, 60 and 20 μM, 16 previously untested compounds
Outline: (§1)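 Enzymes were His-tagged and expressed in E. coli, then nickel-affinity purified. A 32P-labelled RNA annealed to a DNA oligonucleotide was incubated with RNaseH and test compound at 42°C for 90 min. Products were gel-resolved and autoradiographed. Inhibition was scored qualitatively as dose-dependent reduction in substrate degraded.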

HBV genotype D = test: HBV replication inhibition assay in HepDES19 cells; format: cell-based, hepatitis B virus; conditions: for HBV replication inhibition, qualitative screen: 20 μM, plus-polarity DNA; for EC50: read-out: HBV replication inhibition (EC50), 3 days, plus-polarity DNA strand, average ± SD
HBV polymerase = HBV polymerase (Hepatitis B virus genotype D subtype ayw, UniProt P03156); test: Endogenous polymerase reaction; format: biochemical; conditions: inhibitors at 4X EC50; #138 and #211 at 30 μM; ddTTP […]; 7 hours
HBV RNaseH [2] = target: T1, HBV RNaseH; test: Molecular beacon fluorescence RNaseH cleavage assay; format: biochemical; conditions: for Inhibition of HBV RNaseH, Molecular Beacon cleavage assay: qualitative, 0 to 500 μM compound, 2.1 μg HBV RNaseH; for Inhibition in the molecular beacon assay: 2.1 μg purified HBV RNaseH, 0 to 500 μM
HepDES19 cells [3] = conditions: read-out: Toxicity in HepDES19, MTS (CC50); 72 hours; average ± SD
HepDES19 cells [4] = conditions: read-out: Toxicity in HepDES19, NR (CC50); 72 hours; average ± SD
HepDES19 cells [5] = conditions: read-out: Toxicity in HepDES19, LDH (CC50); 72 hours; average ± SD
HBV RNaseH [6] = target: T1, HBV RNaseH; conditions: qualitative; previously reported; ref Cai et al., 2014; cited from earlier work
HIV replication = conditions: read-out: HIV replication inhibition; ref Suchaud et al., 2014; cited from earlier work
huRNaseH1 = target: T2, huRNaseH1 (Homo sapiens, UniProt O60930); test: Oligonucleotide-directed cleavage assay with purified huRNaseH1; format: biochemical; conditions: 100, 60 and 20 μM
T2 sequence (O60930 1-286): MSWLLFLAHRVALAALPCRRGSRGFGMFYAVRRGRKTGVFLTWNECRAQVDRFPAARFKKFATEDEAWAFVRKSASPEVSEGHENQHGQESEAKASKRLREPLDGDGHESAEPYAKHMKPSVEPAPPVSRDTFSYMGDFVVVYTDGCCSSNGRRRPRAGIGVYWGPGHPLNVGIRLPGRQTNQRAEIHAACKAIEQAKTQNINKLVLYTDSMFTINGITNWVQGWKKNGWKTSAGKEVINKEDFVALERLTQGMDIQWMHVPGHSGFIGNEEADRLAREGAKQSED
Outline: as §1

T1 sequence (P03156 671-832): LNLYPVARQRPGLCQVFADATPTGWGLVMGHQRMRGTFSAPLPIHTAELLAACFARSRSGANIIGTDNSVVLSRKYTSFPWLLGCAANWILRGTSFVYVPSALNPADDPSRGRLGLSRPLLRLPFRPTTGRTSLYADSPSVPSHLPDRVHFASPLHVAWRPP
Sequence of HBV polymerase (P03156 whole entry): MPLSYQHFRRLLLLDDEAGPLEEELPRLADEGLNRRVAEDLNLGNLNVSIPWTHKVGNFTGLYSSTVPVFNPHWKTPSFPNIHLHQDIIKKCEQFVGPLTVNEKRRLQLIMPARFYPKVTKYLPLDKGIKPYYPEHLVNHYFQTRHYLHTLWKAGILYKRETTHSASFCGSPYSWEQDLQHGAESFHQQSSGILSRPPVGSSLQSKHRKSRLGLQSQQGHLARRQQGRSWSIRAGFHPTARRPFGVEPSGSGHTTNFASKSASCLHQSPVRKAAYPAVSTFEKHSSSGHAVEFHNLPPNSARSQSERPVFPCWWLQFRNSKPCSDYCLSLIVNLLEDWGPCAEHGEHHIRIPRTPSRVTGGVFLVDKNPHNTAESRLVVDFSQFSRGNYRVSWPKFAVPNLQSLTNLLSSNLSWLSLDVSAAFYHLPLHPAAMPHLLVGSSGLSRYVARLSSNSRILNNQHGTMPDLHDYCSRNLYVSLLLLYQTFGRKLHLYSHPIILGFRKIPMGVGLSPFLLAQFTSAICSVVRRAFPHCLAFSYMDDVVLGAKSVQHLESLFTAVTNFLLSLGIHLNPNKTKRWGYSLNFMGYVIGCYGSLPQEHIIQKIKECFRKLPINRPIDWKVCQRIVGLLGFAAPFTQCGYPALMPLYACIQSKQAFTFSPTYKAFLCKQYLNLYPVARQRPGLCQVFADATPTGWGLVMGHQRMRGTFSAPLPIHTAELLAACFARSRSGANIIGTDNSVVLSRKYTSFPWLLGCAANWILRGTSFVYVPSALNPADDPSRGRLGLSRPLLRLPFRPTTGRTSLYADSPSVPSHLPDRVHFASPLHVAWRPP

Oc1nc2ccccc2nc1O [Compound 198, 2,3-dihydroxy-quinoxaline]
Inhibition of HBV RNaseH, Oligonucleotide directed cleavage assay (HBV RNaseH [1]): − (No inhibition detected at 100 μM)
HBV replication inhibition, qualitative screen (HBV genotype D): − (No inhibition detected at 20 μM)

Cc1cn([C@H]2CC[C@@H](COP(=O)(O)OP(=O)(O)OP(=O)(O)O)O2)c(=O)[nH]c1=O [ddTTP]
Effect on 32P incorporation / HBV DNA elongation in EPR (HBV polymerase): strongly inhibited

O=C(Nc1ccc2c(c1)C(=O)N(O)C(=O)C2C(=O)NCc1ccc(F)cc1)c1ccccc1 (centres unmarked) [Compound 86]
Inhibition of HBV RNaseH, Molecular Beacon cleavage assay (HBV RNaseH [2]): − (No inhibition detected at 500 μM)
TI (therapeutic index, CC50(MTS)/EC50) (HBV genotype D): 71
EC50 (HBV genotype D): 1.4 ± 0.3 µM
CC50 (HepDES19 cells [3]): 99 ± 2 µM
CC50 (HepDES19 cells [4]): 52 ± 11 µM
CC50 (HepDES19 cells [5]): > 100 µM
Inhibition of HBV RNaseH, Oligonucleotide directed cleavage assay (HBV RNaseH [6]): − (No inhibition detected at 100 μM)
EC50 (HIV replication): > 21 µM

COc1ccc2c(c1)C(=O)N(O)C(=O)C2C(=O)NCc1ccc(F)cc1 (centres unmarked) [Compound 88]
Inhibition of HBV RNaseH, Molecular Beacon cleavage assay (HBV RNaseH [2]): − (No inhibition detected at 500 μM)
TI (therapeutic index, CC50(MTS)/EC50) (HBV genotype D): 16
EC50 (HBV genotype D): 2.5 ± 0.5 µM
CC50 (HepDES19 cells [3]): 40 ± 6 µM
CC50 (HepDES19 cells [4]): 26 ± 2 µM
CC50 (HepDES19 cells [5]): 57 ± 6 µM
Inhibition of HBV RNaseH, Oligonucleotide directed cleavage assay (HBV RNaseH [6]): − (No inhibition detected at 100 μM)

NN1C(=O)Cc2ccccc2C1=O [Compound 204]
Inhibition of HBV RNaseH, Oligonucleotide directed cleavage assay (HBV RNaseH [1]): − (No inhibition detected at 100 μM)
HBV replication inhibition / activity (HBV genotype D): inactive
HBV replication inhibition, qualitative screen (HBV genotype D): − (No inhibition detected at 20 μM)
Inhibition of huRNaseH1 (huRNaseH1): detectably inhibited

Cc1cc(C2CCCCC2)n(O)c(=O)c1 [Compound 41, Ciclopirox, reference compound]
HBV replication inhibition, qualitative screen (HBV genotype D): − (No inhibition detected at 20 μM)
Inhibition of HBV RNaseH, Oligonucleotide directed cleavage assay (HBV RNaseH [6]): − (No inhibition detected at 100 μM)

O=C1CCC(=O)N1O [Compound 139]
HBV replication inhibition / activity (HBV genotype D): inactive
HBV replication inhibition, qualitative screen (HBV genotype D): − (No inhibition detected at 20 μM)
Inhibition of HBV RNaseH, Oligonucleotide directed cleavage assay (HBV RNaseH [6]): − (No inhibition detected at 100 μM)

O=C(NCc1ccc(F)cc1)C1C(=O)N(O)C(=O)c2cc(Cl)ccc21 (centres unmarked) [Compound 87]
Inhibition of HBV RNaseH, Molecular Beacon cleavage assay (HBV RNaseH [2]): − (No inhibition detected at 500 μM)
TI (therapeutic index, CC50(MTS)/EC50) (HBV genotype D): 8.2
EC50 (HBV genotype D): 4.5 ± 3.7 µM
CC50 (HepDES19 cells [3]): 37 ± 17 µM
CC50 (HepDES19 cells [4]): 24 ± 1 µM
CC50 (HepDES19 cells [5]): 52 ± 15 µM
Inhibition of HBV RNaseH, Oligonucleotide directed cleavage assay (HBV RNaseH [6]): − (No inhibition detected at 100 μM)

O=c1[nH]c(=O)c2ccccc2[nH]1 [Compound 197, Benzoylene urea]
Inhibition of HBV RNaseH, Oligonucleotide directed cleavage assay (HBV RNaseH [1]): − (No inhibition detected at 100 μM)
HBV replication inhibition, qualitative screen (HBV genotype D): − (No inhibition detected at 20 μM)

Cc1cc(COc2ccc(Oc3ccc(Cl)cc3)cc2)n(O)c(=O)c1 [Compound 211, Rilopirox, reference compound]
Inhibition of HBV RNaseH, Oligonucleotide directed cleavage assay (HBV RNaseH [1]): − (No inhibition detected at 100 μM)
Inhibition in the molecular beacon assay (HBV RNaseH [2]): had no effect on the rate of substrate degradation
Inhibition of HBV RNaseH, Molecular Beacon cleavage assay (HBV RNaseH [2]): − (No inhibition detected at 500 μM)
HBV replication inhibition / activity (HBV genotype D): inactive
HBV replication inhibition, qualitative screen (HBV genotype D): − (No inhibition detected at 20 μM)
Effect on 32P incorporation / HBV DNA elongation in EPR (HBV polymerase): None of the HBV inhibitors nor the two negative control compounds (#138 and 211) significantly altered incorporation

Nc1cccc(=O)[nH]1 [Compound 206]
Inhibition of HBV RNaseH, Oligonucleotide directed cleavage assay (HBV RNaseH [1]): − (No inhibition detected at 100 μM)
HBV replication inhibition, qualitative screen (HBV genotype D): − (No inhibition detected at 20 μM)
Inhibition of huRNaseH1 (huRNaseH1): detectably inhibited

CC(=Nc1ccccc1N)c1c(C)cc(=O)n(O)c1O [Compound 208]
Inhibition of RNA cleavage by the HBV RNaseH (HBV RNaseH [1]; 100, 60 and 20 μM): inhibited RNA cleavage
Inhibition of HBV RNaseH, Oligonucleotide directed cleavage assay (HBV RNaseH [1]): + (Dose-dependent inhibition at ≤100 μM)
Inhibition in the molecular beacon assay (HBV RNaseH [2]): inhibited
Inhibition of HBV RNaseH, Molecular Beacon cleavage assay (HBV RNaseH [2]): + (Dose-dependent inhibition at ≤500 μM)
Inhibition of huRNaseH1 (huRNaseH1): did not inhibit
CC50 (HepDES19 cells [3]): 15 ± 7 µM
CC50 (HepDES19 cells [4]): 13 ± 1 µM
CC50 (HepDES19 cells [5]): 12 ± 0.1 µM
Stability in mouse liver microsomes: stable

Cc1cc(CC(C)CC(C)(C)C)n(O)c(=O)c1.NCCO (centres unmarked) [Compound 191, Piroctone olamine, reference compound]
Inhibition of HBV RNaseH, Oligonucleotide directed cleavage assay (HBV RNaseH [1]): − (No inhibition detected at 100 μM)
HBV replication inhibition, qualitative screen (HBV genotype D): − (No inhibition detected at 20 μM)
